Measurements published in ChEMBL document CHEMBL4190234, “Design, synthesis and anticancer activity of new monastrol analogues bearing 1,3,4-oxadiazole moiety” (Eur J Med Chem, 2017).

Legend:
Assay type in all cases: functional
[1] = tested on: MDA-MB-435; assay: Growth inhibition of human MDA-MB-435 cells at 10 uM incubated for 48 hrs by sulforhodamine B assay relative to control; settings: MDA-MB-435, 48 h, read-out: GI
In short: (§1)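 Single-dose screen at 10 μM final: cells in RPMI 1640, 5% FBS, 2 mM L-glutamine, plated 5,000–40,000/well, preincubated 24 h at 37°C, 5% CO2; drug 48 h; adherent cells fixed with 10% TCA, suspension cells with 16% TCA; SRB stain, absorbance 515 nm; percentage growth versus untreated control, with time-zero plates.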

[2] = tested on: IGROV-1; assay: Growth inhibition of human IGROV1 cells at 10 uM incubated for 48 hrs by sulforhodamine B assay relative to control; settings: IGROV-1, 48 h, read-out: GI; in short: as §1
[3] = tested on: BT-549; assay: Growth inhibition of human BT549 cells at 10 uM incubated for 48 hrs by sulforhodamine B assay relative to control; settings: BT-549, 48 h, read-out: GI; in short: as §1
[4] = tested on: SK-MEL-2; assay: Growth inhibition of human SK-MEL-2 cells at 10 uM incubated for 48 hrs by sulforhodamine B assay relative to control; settings: SK-MEL-2, 48 h, read-out: GI
In short: (§2)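 NCI single-dose screen: cells grown in RPMI 1640 with 5% FBS and 2 mM L-glutamine, plated at 5,000–40,000 cells/well and preincubated 24 h at 37 °C, 5% CO2. Compounds taken from DMSO stock and tested at final 10 µM for 48 h. Cells fixed with TCA, stained with 0.4% SRB, absorbance read at 515 nm. Percentage growth calculated against untreated controls; controls held DMSO at the same dilution.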

[5] = tested on: SW-620; assay: Growth inhibition of human SW620 cells at 10 uM incubated for 48 hrs by sulforhodamine B assay relative to control; settings: SW-620, 48 h, read-out: GI; in short: as §2
[6] = tested on: SNB-19; assay: Growth inhibition of human SNB19 cells at 10 uM incubated for 48 hrs by sulforhodamine B assay relative to control; settings: SNB-19, 48 h, read-out: GI; in short: as §2
[7] = tested on: 786-0; assay: Growth inhibition of human 786-0 cells at 10 uM incubated for 48 hrs by sulforhodamine B assay relative to control; settings: 786-0, 48 h, read-out: GI; in short: as §1
[8] = tested on: PC-3; assay: Growth inhibition of human PC3 cells at 10 uM incubated for 48 hrs by sulforhodamine B assay relative to control; settings: PC-3, 48 h, read-out: GI; in short: as §1
[9] = tested on: UACC-62; assay: Growth inhibition of human UACC62 cells at 10 uM incubated for 48 hrs by sulforhodamine B assay relative to control; settings: UACC-62, 48 h, read-out: GI; in short: as §2
[10] = tested on: CCRF-CEM; assay: Growth inhibition of human CCRF-CEM cells at 10 uM incubated for 48 hrs by sulforhodamine B assay relative to control; settings: read-out: GI; in short: as §1
[11] = tested on: OVCAR-8; assay: Growth inhibition of human OVCAR8 cells at 10 uM incubated for 48 hrs by sulforhodamine B assay relative to control; settings: OVCAR-8, 48 h, read-out: GI; in short: as §1
[12] = tested on: MDA-MB-468; assay: Growth inhibition of human MDA-MB-468 cells at 10 uM incubated for 48 hrs by sulforhodamine B assay relative to control; settings: MDA-MB-468, 48 h, read-out: GI; in short: as §1
[13] = tested on: T47D; assay: Growth inhibition of human T47D cells at 10 uM incubated for 48 hrs by sulforhodamine B assay relative to control; settings: read-out: GI; in short: as §2
[14] = tested on: HOP-62; assay: Growth inhibition of human HOP62 cells at 10 uM incubated for 48 hrs by sulforhodamine B assay relative to control; settings: HOP-62, 48 h, read-out: GI; in short: as §1
[15] = tested on: HCT-116; assay: Growth inhibition of human HCT116 cells at 10 uM incubated for 48 hrs by sulforhodamine B assay relative to control; settings: HCT-116, 48 h, read-out: GI; in short: as §1
[16] = tested on: U-251; assay: Growth inhibition of human U251 cells at 10 uM incubated for 48 hrs by sulforhodamine B assay relative to control; settings: U-251, 48 h, read-out: GI; in short: as §2
[17] = tested on: SR; assay: Growth inhibition of human SR cells at 10 uM incubated for 48 hrs by sulforhodamine B assay relative to control; settings: read-out: GI; in short: as §2
[18] = tested on: NCI-H226; assay: Growth inhibition of human NCI-H226 cells at 10 uM incubated for 48 hrs by sulforhodamine B assay relative to control; settings: NCI-H226, 48 h, read-out: GI; in short: as §1
[19] = tested on: A498; assay: Growth inhibition of human A498 cells at 10 uM incubated for 48 hrs by sulforhodamine B assay relative to control; settings: A498, 48 h, read-out: GI; in short: as §1
[20] = tested on: COLO 205; assay: Growth inhibition of human COLO205 cells at 10 uM incubated for 48 hrs by sulforhodamine B assay relative to control; settings: COLO 205, 48 h, read-out: GI; in short: as §1
[21] = tested on: A549; assay: Growth inhibition of human A549/ATCC cells at 10 uM incubated for 48 hrs by sulforhodamine B assay relative to control; settings: A549, 48 h, read-out: GI; in short: as §1
[22] = tested on: SN12C; assay: Growth inhibition of human SN12C cells at 10 uM incubated for 48 hrs by sulforhodamine B assay relative to control; settings: read-out: GI; in short: as §2
[23] = tested on: MDA-MB-231; assay: Growth inhibition of human MDA-MB-231 cells at 10 uM incubated for 48 hrs by sulforhodamine B assay relative to control; settings: MDA-MB-231, 48 h, read-out: GI; in short: as §1
[24] = tested on: MCF7; assay: Growth inhibition of human MCF7 cells at 10 uM incubated for 48 hrs by sulforhodamine B assay relative to control; settings: MCF7, 48 h, read-out: GI; in short: as §1
[25] = tested on: Hs-578T; assay: Growth inhibition of human Hs 578T cells at 10 uM incubated for 48 hrs by sulforhodamine B assay relative to control; settings: read-out: GI; in short: as §1
[26] = tested on: SK-MEL-28; assay: Growth inhibition of human SK-MEL-28 cells at 10 uM incubated for 48 hrs by sulforhodamine B assay relative to control; settings: SK-MEL-28, 48 h, read-out: GI; in short: as §2
[27] = tested on: HT-29; assay: Growth inhibition of human HT-29 cells at 10 uM incubated for 48 hrs by sulforhodamine B assay relative to control; settings: HT-29, 48 h, read-out: GI; in short: as §1
[28] = tested on: UACC-257; assay: Growth inhibition of human UACC257 cells at 10 uM incubated for 48 hrs by sulforhodamine B assay relative to control; settings: UACC-257, 48 h, read-out: GI; in short: as §2
[29] = tested on: SF-295; assay: Growth inhibition of human SF295 cells at 10 uM incubated for 48 hrs by sulforhodamine B assay relative to control; settings: SF-295, 48 h, read-out: GI; in short: as §2
[30] = tested on: Malme-3M; assay: Growth inhibition of human MALME-3M cells at 10 uM incubated for 48 hrs by sulforhodamine B assay relative to control; settings: read-out: GI; in short: as §1

Row | SMILES | inhibition of growth at 10 µM [1] [%] | inhibition of growth at 10 µM [2] [%] | inhibition of growth at 10 µM [3] [%] | inhibition of growth at 10 µM [4] [%] | inhibition of growth at 10 µM [5] [%] | inhibition of growth at 10 µM [6] [%] | inhibition of growth at 10 µM [7] [%] | inhibition of growth at 10 µM [8] [%] | inhibition of growth at 10 µM [9] [%] | inhibition of growth at 10 µM [10] [%] | inhibition of growth at 10 µM [11] [%] | inhibition of growth at 10 µM [12] [%] | inhibition of growth at 10 µM [13] [%] | inhibition of growth at 10 µM [14] [%] | inhibition of growth at 10 µM [15] [%] | inhibition of growth at 10 µM [16] [%] | inhibition of growth at 10 µM [17] [%] | inhibition of growth at 10 µM [18] [%] | inhibition of growth at 10 µM [19] [%] | inhibition of growth at 10 µM [20] [%] | further results
1 | CCOC(=O)C1=C(C)NC(SCc2nnc(-c3ccc(OC)cc3)o2)=NC1c1ccc(F)cc1 (stereo not given) | < 10 | < 10 | < 10 | < 10 | < 10 | 11.4 | < 10 | 12.5 | < 10 | 15.3 | < 10 | < 10 | 33.3 | 12 | < 10 | < 10 | 15.9 | 10.4 | < 10 | < 10 | inhibition of growth at 10 µM [21]: 12.7%; inhibition of growth at 10 µM [22]: < 10%; inhibition of growth at 10 µM [23]: < 10%; inhibition of growth at 10 µM [24]: < 10%; inhibition of growth at 10 µM [25]: < 10%; inhibition of growth at 10 µM [26]: < 10%; inhibition of growth at 10 µM [27]: < 10%; inhibition of growth at 10 µM [28]: 11.8%; inhibition of growth at 10 µM [29]: < 10%; inhibition of growth at 10 µM [30]: < 10%
2 | CCOC(=O)C1=C(C)NC(SCc2nnc(-c3ccc(Cl)cc3)o2)=NC1c1cccc(Cl)c1 (stereo not given) | < 10 | 14.6 | 46.9 | 39.9 | < 10 | 10.4 | 43 | 39.2 | 26.6 | 38.2 | 33.7 | < 10 | 69.2 | 25.1 | 56.5 | < 10 | 16.4 | < 10 | < 10 | 29.6 | inhibition of growth at 10 µM [21]: 29.5%; inhibition of growth at 10 µM [22]: < 10%; inhibition of growth at 10 µM [23]: 18.9%; inhibition of growth at 10 µM [24]: 32%; inhibition of growth at 10 µM [25]: < 10%; inhibition of growth at 10 µM [26]: < 10%; inhibition of growth at 10 µM [27]: 46.4%; inhibition of growth at 10 µM [28]: 22.2%; inhibition of growth at 10 µM [29]: 25.5%; inhibition of growth at 10 µM [30]: < 10%
3 | CCOC(=O)C1=C(C)NC(SCc2nnc(-c3ccc(Cl)cc3)o2)=NC1c1ccc(OC)cc1 (stereo not given) | < 10 | 17.8 | 16.9 | < 10 | < 10 | 12.5 | 18.8 | 17.9 | 15.3 | 12.9 | < 10 | < 10 | 15.2 | < 10 | < 10 | 10.1 | 18.1 | 11.8 | < 10 | < 10 | inhibition of growth at 10 µM [21]: 11.5%; inhibition of growth at 10 µM [22]: < 10%; inhibition of growth at 10 µM [23]: 10.2%; inhibition of growth at 10 µM [24]: < 10%; inhibition of growth at 10 µM [25]: < 10%; inhibition of growth at 10 µM [26]: < 10%; inhibition of growth at 10 µM [27]: < 10%; inhibition of growth at 10 µM [28]: < 10%; inhibition of growth at 10 µM [29]: < 10%; inhibition of growth at 10 µM [30]: < 10%
4 | CCOC(=O)C1=C(C)NC(SCc2nnc(-c3ccc(Cl)cc3)o2)=NC1c1ccc(Br)cc1 (stereo not given) | 34.9 | 34.5 | 20.2 | < 10 | < 10 | 28 | 15.1 | 51.2 | 44.7 | 56.6 | 27.3 | 41.8 | 52 | 13.1 | 51.4 | 34.3 | 61.2 | 21.1 | 26.8 | 22.4 | inhibition of growth at 10 µM [21]: 37.6%; inhibition of growth at 10 µM [22]: < 10%; inhibition of growth at 10 µM [23]: 40.2%; inhibition of growth at 10 µM [24]: 55.2%; inhibition of growth at 10 µM [25]: 12.9%; inhibition of growth at 10 µM [26]: 18.7%; inhibition of growth at 10 µM [27]: 21.3%; inhibition of growth at 10 µM [28]: 27%; inhibition of growth at 10 µM [29]: 26.4%; inhibition of growth at 10 µM [30]: 16.9%
